{"data": "Measurements gathered from unrelated publications", "D14": "D14 (Arabidopsis thaliana, UniProt Q9SQR3)", "AMY2": "Pancreatic alpha-amylase (AMY2, Sus scrofa, UniProt P00690)", "note": "Each line is one published result; the experiments were not run side by side."}
{"SMILES": "C#Cc1cc(-c2cc(Nc3nc(N[C@@H](C)c4ccc(F)cn4)ncc3Cl)n[nH]2)ccc1C=O", "target": "Ribosomal protein S6 kinase alpha-1 (RPS6KA1, Homo sapiens, UniProt Q15418)", "assay": "enzyme activity, inhibitor", "setting": "0.2 µM", "endpoint": "inhibition", "value": "56.8%"}
{"SMILES": "CC1=C(/C=C/C(C)=C/C=O)C(C)(C)CCC1", "target": "D14", "assay": "thermal stability, DSF", "setting": "100 µM", "endpoint": "ΔTm", "value": "-9.02 °C"}
{"SMILES": "O=c1cc(-c2ccc(O)cc2)oc2c(Br)c(O)c(Br)c(O)c12", "target": "AMY2", "assay": "enzyme activity, inhibitor", "setting": "50 µM, 30 min", "endpoint": "inhibition", "value": "68.2%"}
{"SMILES": "CCCCC(=O)Nc1ccc(-c2ccc3ncn(CCC)c(=O)c3c2)cn1", "target": "Tyrosine-protein kinase Fer (FER, Homo sapiens, UniProt P16591)", "assay": "binding, competition with immobilised ligand", "setting": "0.5 µM", "endpoint": "remaining binding", "value": "100%"}
{"SMILES": "O=c1cc(-c2ccc(O)cc2)oc2cc(O)cc(O)c12", "target": "AMY2", "assay": "enzyme activity, inhibitor", "setting": "50 µM", "endpoint": "inhibition", "value": "87.5%"}
{"SMILES": "Cc1cc(O)c(-c2ccc([C@@H](C)CN(C)C)cc2)c2c1[nH]c(=O)c1sccc12", "target": "Ribosomal protein S6 kinase alpha-1, C-terminal kinase domain (RPS6KA1, Homo sapiens, UniProt Q15418)", "assay": "enzyme activity, inhibitor", "setting": "0.1 µM", "endpoint": "inhibition", "value": "-4.95%"}
{"SMILES": "CC1=C(/C=C/C(C)=C/C=O)C(C)(C)C[C@H](O)C1", "target": "D14", "assay": "thermal stability, DSF", "setting": "50 µM", "endpoint": "ΔTm", "value": "-3.04 °C"}
{"SMILES": "C1=C/COCc2cc(ccc2OCCN2CCCC2)Nc2nccc(n2)-c2cccc(c2)COC/1", "target": "MAP kinase-activated protein kinase 5 (MAPKAPK5, Homo sapiens, UniProt Q8IW41)", "assay": "binding", "setting": "0.1 µM", "endpoint": "remaining binding", "value": "75%"}
{"SMILES": "O=c1cc(-c2ccc(O)c(O)c2)oc2cc(O)cc(O)c12", "target": "AMY2", "assay": "enzyme activity, inhibitor", "setting": "50 µM, 30 min", "endpoint": "inhibition", "value": "97.5%"}
{"SMILES": "CC1=CC(O/C=C2/C(=O)OC3c4ccccc4CC23)OC1=O (racemic)", "target": "D14", "assay": "thermal stability, DSF", "setting": "10 µM", "endpoint": "ΔTm", "value": "-7.04 °C"}
